Test results reported in the RNAGym collection of RNA variant scans (doi:10.1126/science.aae0568).
This sample holds only a part of the variants without activity.

B1: tRNA (parent)
chain: GUUCCGUUGGCGUAAUGGUAACGCGUCUCCCUCCUAAGGAGAAGACUGCGGGUUCGAGUCCCGUACGGAACG

Variants of: B1
Assay: yeast fitness relative to wild type (ratio to wild type); higher = fitter; tRNA-Arg(CCU), competitive growth, 37 C, YPD
Method in brief: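 Variants of the tRNA-Arg(CCU) gene, chemically synthesised with a 3% per-site mutation rate at 69 sites, were placed at the native genomic locus in Saccharomyces cerevisiae. The pooled strains were competed in YPD at 37°C for 24 hours in six parallel replicates. Gene amplicons from the start population and from each end population were read by 100-nucleotide paired-end sequencing. Darwinian fitness relative to wild type came from changes in genotype frequencies; genotypes needed ≥ 100 starting reads, and estimates < 0.5 were set to 0.5.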

Variant | yeast fitness
C4U A45G | 0.856
C4U A45C | 0.939
C4U A21G C31G C34G | 0.596
C4G U19G A43U | ≤ 0.5
C4U A65C | 0.873
C4U A65G | 0.877
C4U A36G C61U | 0.73
C4U A37C G63A | 0.593
C4U A15U U16A G23C A57U A69U | ≤ 0.5
C4U A20G C61A | 0.512
C4U C5G C29G C31G A37C U54A | ≤ 0.5
C4U C11A A37C G67C | ≤ 0.5
C4U C5G C66U | 0.564
C4U C24A U59G C62U A70G | ≤ 0.5
C4U A36U A45C C61G A70C | 0.852
C4U A15U C30A A40G C66U | 0.6
C4U A40G | 0.997
C4U C24A U26A | ≤ 0.5
C4G U32C A70U | 0.742
C4U A15C C30G G56A A69C A70G | ≤ 0.5
C4U A21G C49U | 1.01
C4U C5G C11U C29U U32A C33U G67U A70G | ≤ 0.5
C4U C11U C22G C61A | ≤ 0.5
C4G U26A C27U A43G C55U C66U | ≤ 0.5

Variant | yeast fitness
C4U C22G G48A C60G | ≤ 0.5
C4U C5G G41A U59C | ≤ 0.5
C4U A40G A43U C55G | 0.584
C4U A21G C46A G68U | 0.574
C4U C31G C46U | 0.921
C4U A15G C22U G44C | ≤ 0.5
C4U A36G G39A | 0.679
C4U C5G A40G G51C U59A C61A A69U | ≤ 0.5
C4U C11G U16C C34A C60U A69G | ≤ 0.5
C4U C5U C31G A45G | ≤ 0.5
C4U C31G A45C C49A | ≤ 0.5
C4U A14G A36C C46G C62U | ≤ 0.5
C4U A20U U53C C61U | 0.627
C4U A37G | 0.875
C4U A21G A70U | 0.78
C4U A45C G51A | 0.501
C4U C24G U26A U28G U32A | ≤ 0.5
C4U A21C C31A G56C | ≤ 0.5
C4U C30U C34U | ≤ 0.5
C4U C11G C29U | ≤ 0.5
C4U C30A C61A A70U | 0.536
C4G U28G | 0.696
C4U C30G A36U C66A | ≤ 0.5
C4U C27U G39C U47A | ≤ 0.5

Variant | yeast fitness
C4U C24A A69U | 0.601
C4U C5G A37C | ≤ 0.5
C4U A20G C29G U32A C62A | ≤ 0.5
C4G U16A G63A | 0.534
C4U C22A A40C C55G A57C A69U | ≤ 0.5
C4U A57U | 0.635
C4U C29A C31G A42C A45U | ≤ 0.5
C4U C22G G67U | 0.638
C4U C24A A57G G68C | ≤ 0.5
C4U A14G A36C C46G C61G | 0.544
C4U A42U | 0.944
C4U A57U C61U | 0.605
C4U C11G G51A U59A C62G | ≤ 0.5
C4U C29U C31A C55U A57C | ≤ 0.5
C4U A20C C55A | 0.721
C4U A14G A21G C49U | 0.677
C4U C22U C33U | 0.565
C4U A43G | 1
C4U A21G C46A C62U | 0.691
C4U C30A G63A | 0.828
C4U C22U A42C | ≤ 0.5
C4U A40U G58C | 0.734
C4U C27U U54A | ≤ 0.5
C4U A36U A40C | 0.64

Variant | yeast fitness
C4U C5G C29G C31G A37U C66A | ≤ 0.5
C4G U16A A21C C24G A37U C55U | ≤ 0.5
C4U C29A | 0.691
C4G U26A U32C | 0.565
C4U A42C C61G A65U | 0.62
C4U C22A A40C | ≤ 0.5
C4U C29A G58A C61G A70U | 0.548
C4U C27A C30U A37U C60G | 0.639
C4U C5A C66U | 0.61
C4U A36C C61A | 0.705
C4U A21G C46A U54C | 0.791
C4U C11U C24A U47G | 0.557
C4U A15C A65U A69U | ≤ 0.5
C4U C11U G67A A69C | ≤ 0.5
C4U C24U A36C C61G | ≤ 0.5
C4U C22G A57U G63C | ≤ 0.5
C4U A40U G68U | 0.708
C4U C22G A36C C62G A70C | ≤ 0.5
C4U A42C A45G C66A A69U | ≤ 0.5
C4U C30G A36U C55U | ≤ 0.5
C4U C24G | 0.591
C4U C24U | 0.944
C4U C11G C22G C62U | ≤ 0.5
C4G U16C G41C C62U | ≤ 0.5

Variant | yeast fitness
C4G U59C | 0.771
C4U A15G C33A U59C C60U | ≤ 0.5
C4U A20C C22U U47G G67A A69U | ≤ 0.5
C4G U16C C29G A36U A70G | ≤ 0.5
C4U C11U U26G U28C A37G G41A C49G | ≤ 0.5
C4U C11G C29A U54A A57U | ≤ 0.5
C4U A14U G50C G51C G56A | ≤ 0.5
C4G U13G U16C | 0.566
C4G U13G U16A | ≤ 0.5
C4U C24U U26C G68A | ≤ 0.5
C4U C11A A37C C66A | 0.535
C4U A14C C22U C34U | ≤ 0.5
C4U A15C C30G C49U A69C A70G | ≤ 0.5
C4U C30A C61U | 0.812
C4G U26A C27U A43G C55U C62U | 0.589
C4U A14U C46U | 0.577
C4U C27U U47C | 0.734
C4U A15C C34A G63C | ≤ 0.5
C4G U19C C24U | 0.619
C4U C5G C29G C31G A37C C66A | 0.66
C4U C27A C31U A43U | 0.57
C4U A15U U28C A57G C61G | ≤ 0.5
C4U A42G U47C G58A | ≤ 0.5
C4U A21G C46A | 0.899

Variant | yeast fitness
C4U C11U A15G C34U U54C C55U | 0.501
C4U A36U G41C C55U U64C | 0.587
C4U C11A G12A U28C G44C | ≤ 0.5
C4U C24G U26A U28G A65U | ≤ 0.5
C4U A37C G41C | 0.577
C4U C30A G50U | 0.715
C4U C27A G51C | 0.562
C4U C5G C31G G50C | ≤ 0.5
C4U A15U C30A A40G C66U A70G | ≤ 0.5
C4U A20U A40U G52A A69U | ≤ 0.5
C4U C24U U54A | ≤ 0.5
C4U A42C A43C C49U A70C | ≤ 0.5
C4U A37G G39C C61U | ≤ 0.5
C4U C22U C55G | ≤ 0.5
C4U C22U C55U | 0.544
C4U A14G C34G | ≤ 0.5
C4G U19C C29A C33G A45C | ≤ 0.5
C4U A37U A43U | ≤ 0.5
C4U C5A A36C A42G G52A | 0.578
C4U A20G A45U C49U C61U C62G A69C | ≤ 0.5
C4U C5G C29G C31G A37C | 0.627
C4U C11G A20G C34U | ≤ 0.5
C4G U35G A42C C66U | ≤ 0.5
C4G U16C A36U | ≤ 0.5

Variant | yeast fitness
C4U C24U C27A C60G G67C | ≤ 0.5
C4U A20G C55U A65G | ≤ 0.5
C4G U16C C31U A42G | ≤ 0.5
C4U C11U G23C A37U G44A | ≤ 0.5
C4U C11G C29A U54A U59G | ≤ 0.5
C4U C11U C33U C62A | ≤ 0.5
C4U A36U A40C A65C | ≤ 0.5
C4U C30A C62U | 0.792
C4U A36C U59A | ≤ 0.5
C4U C30A U53C A70C | ≤ 0.5
C4U | 0.989
C4U C31G C55U | 0.579
C4U C11U C30G G68C | 0.593
C4U A45U G68C | 0.7
C4U A42G G58A | 0.717
C4G U26A A57G | ≤ 0.5
C4G U26A U47G U54C | ≤ 0.5
C4U A14G | 0.856
C4U C24A C62U A69U | ≤ 0.5
C4U A43G G68C | 0.553
C4U A37U A70U | 0.676
C4U C29U G48A | 0.662
C4U A20U C22G | 0.54
